Laboratory results: ChEMBL document CHEMBL1123317, “[pGlu6,Pro9]SP6-11, a selective agonist for the substance P P-receptor subtype” (J Med Chem, 1986)
pEC50: −log10 of the molar value.

Experiments:
[1] = species: Cavia porcellus; test: Compound was evaluated for potency relative to neurokinin B against SP-N system (enteric nerves of Guinea pig ileum); format: functional
How it was run: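 Neuronal SP-N receptor of guinea pig ileum assayed after desensitizing the muscular receptor with substance P methyl ester 10⁻⁷ M (2-min preincubation). Tissue in Tyrode's solution, 95% O2-5% CO2, 34 °C; isotonic contractions; peptides at 2-3-min intervals, under 30 s contact.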

[2] = tested on: Cricetinae gen. sp.; test: Compound was evaluated for potency in SP-E system and relative potency was determined against Hamster urinary bladder; format: functional, Cricetulus griseus
How it was run: (§1)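 Isolated tissue (hamster urinary bladder or rat duodenum) in 10-mL bath of Tyrode's solution gassed with 95% O2-5% CO2 at 34 °C; isotonic contraction recorded. Duodenum: peptides applied at 2-3-min intervals, contact under 30 s. Bladder: 15-30-min intervals, contact 1-3 min.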

[3] = species: Rattus norvegicus; test: Compound was evaluated for potency in SP-E system and relative potency was determined against rat duodenum; format: functional; how it was run: as §1
[4] = species: Cavia porcellus; test: Compound was evaluated for effective dose against guinea pig ileum; format: functional
How it was run: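 Guinea pig ileum in 10-mL bath of Tyrode's solution, 95% O2-5% CO2, 34 °C, with atropine 10⁻⁶ M present (muscular SP-P receptor); isotonic contractions; peptides applied at 2-3-min intervals, contact under 30 s.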

[5] = tested on: Cricetinae gen. sp.; test: Compound was evaluated for effective dose against hamster bladder; format: functional, Cricetulus griseus; how it was run: as §1
[6] = species: Rattus norvegicus; test: Compound was evaluated for effective dose against rat duodenum; format: functional; how it was run: as §1

SMILES | Relative potency [1] | Relative potency [2] | Relative potency [3] | pEC50 [4] | pEC50 [5] | pEC50 [6]
CSCC[C@H](NC(=O)[C@H](CC(C)C)NC(=O)CNC(=O)[C@@H](NC(=O)[C@H](Cc1ccccc1)NC(=O)[C@H](CO)NC(=O)[C@H](CC(=O)O)NC(=O)[C@@H](NC(=O)[C@H](CCCCN)NC(=O)[C@@H](N)Cc1c[nH]cn1)[C@@H](C)O)C(C)C)C(N)=O [NEUROKININ A] | 0.04 | 1 | 0.3 |  |  | 
CSCC[C@H](NC(=O)[C@H](CC(C)C)NC(=O)CNC(=O)[C@@H](NC(=O)[C@H](Cc1ccccc1)NC(=O)[C@H](Cc1ccccc1)NC(=O)[C@H](CC(=O)O)NC(=O)[C@H](Cc1c[nH]cn1)NC(=O)[C@H](CCSC)NC(=O)[C@@H](N)CC(=O)O)C(C)C)C(N)=O [NEUROKININ B] | 1 | 1 | 1 | 8.82 | 7.30 | 8.19
